Compound activity as filed in PubChem BioAssay.
In the library only some 2.2% were active in any assay of this set; here they are far more common.
PPC-1+TRAIL kill = compounds killing PPC-1 cancer cells with TRAIL present, primary screen, TRAIL potentiator project, ATPLite luminescence, uHTS; PPC-1 cells + TRAIL, ATPLite viability luminescence; cell killing (% activity), % at 4 µM or 5 µM; actives 0.41% (n = 220,000); AID 1443, 2008;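 active = cell killing above 50% in the first pass at 4 µM, then a duplicate retest at 5 µM averaging 50% or more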;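 also: plate controls were cells with TRAIL plus DMSO for no effect and medium-only wells lacking cells for full effect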
FLuc stim CS = FLuc activators, initial screening, artefact control for FLuc-dependent activation tests, biochemical, ATPlite luminescence; Luciferin 4-monooxygenase (Photinus pyralis), P08659; ATPlite luciferase biochemical, 10 min; 0 = ATP-free wells, 1 = DMSO control; activation factor at 10 µM; 200,000 tested, under 10 active; AID 1027, 2008;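 active = luciferase activation factor, scaled between plate controls, of at least 2 with compound at 10 µM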
Target sequence (P08659 whole entry, looked up): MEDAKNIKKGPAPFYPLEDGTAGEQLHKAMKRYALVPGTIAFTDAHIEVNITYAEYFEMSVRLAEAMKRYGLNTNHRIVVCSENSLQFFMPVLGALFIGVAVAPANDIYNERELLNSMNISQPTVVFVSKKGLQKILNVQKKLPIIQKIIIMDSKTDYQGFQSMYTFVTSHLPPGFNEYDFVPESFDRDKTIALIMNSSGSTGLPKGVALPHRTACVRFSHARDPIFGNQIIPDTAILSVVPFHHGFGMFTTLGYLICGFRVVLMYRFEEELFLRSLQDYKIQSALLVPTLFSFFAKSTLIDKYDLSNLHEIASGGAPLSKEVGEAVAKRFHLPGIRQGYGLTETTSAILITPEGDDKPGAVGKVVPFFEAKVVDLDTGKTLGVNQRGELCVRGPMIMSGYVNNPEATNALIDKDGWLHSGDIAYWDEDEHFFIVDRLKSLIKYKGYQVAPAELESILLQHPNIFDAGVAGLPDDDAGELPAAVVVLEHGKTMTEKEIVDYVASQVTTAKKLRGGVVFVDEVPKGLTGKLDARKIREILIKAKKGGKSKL
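Material: Luciferase/luciferin reagent mix | Doses: Test compounds dosed from 2 mM stocks in 100% DMSO | Timing: 10 min incubation after luciferase reagent addition, room temperature | Measured by: Luminescence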
FLuc inhib CS = firefly luciferase enzyme inhibitors, primary screen, artefact control for luciferase-based inhibitor screens, biochemical, luminescence, ATPLite; 10 min; inhibition, % at 10 µM; actives 1.5% (n = 200,000);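 active = inhibition above about 50% when tested at 10 µM, limit read from the data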
APP 5'UTR act = activators of APP 5'UTR luciferase reporter, primary screen, SH-SY5Y cells; SH-SY5Y APP 5'UTR luciferase reporter, luminescence; zero percent = DMSO vehicle wells; activation, % at 2 µM; actives 1% (n = 190,000);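 active = activation above a set limit, based on mean plus 3 SD of controls, cut at about 140% in these data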
NF-kB neuron act = activators of NF-kB expression in neurons, primary screen, cell-based, HTS | human neuronal cells, NF-kB reporter expression; active compounds read high | fold change at 12.5 µM | actives 1.6% (n = 190,000); in the data active = fold change above about 3.3
C8 TRAIL sens = viability loss with TRAIL in NB7+C8 cells, primary screen, TRAIL sensitizer project, cell-based, ATPlite luminescence. inhibition (viability loss, TRAIL sensitization), % at 10 µM. actives 1% (n = 360,000). AID 624354, 2012;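 active = compounds causing at least 50% loss of cell viability in the single-dose screen, relative to plate controls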
* = called active by the depositor; · = no result shown.

SMILES	PPC-1+TRAIL kill	FLuc stim CS	FLuc inhib CS	APP 5'UTR act	NF-kB neuron act	C8 TRAIL sens
C[N+](C)(C)CCC(=O)N1C/C(=C/c2ccccc2)C(=O)/C(=C\c2ccccc2)C1	·	·	·	·	·	-5
COc1ccc(CC(N)c2csc(NC(=O)Nc3cccc(C(F)(F)F)c3)n2)cc1 (stereo not given)	·	·	·	·	·	70*
Cc1cc2nc(-c3cccnc3SCC(=O)NC3CC3)[nH]c2cc1C	21	0.3	70*	41	1.1	·
CCCCC(=O)N(C)c1c(CC)nc2c(OCC=C(C)C)cccn12	·	·	·	·	·	3
CC(=O)OCCN1c2ccccc2Sc2cnccc21	·	·	·	·	·	1
O=C(CSc1nnc(-c2ccc(O)cc2)o1)Nc1cccc(O)c1	·	·	·	·	·	48*
Cc1noc(C)c1-c1ccc(C(=O)NCCC(F)(F)F)c2occc12	·	·	·	·	·	12
COC(=O)c1ccc(N/C=C\C(=O)c2ccc3c(c2)OCO3)cc1	30	0.8	16	100	1.1	20
CCCS(=O)(=O)NC(=O)C1(C)CCN(C(=O)COc2ccc(Cl)cc2Cl)C1 (stereo not given)	·	·	·	·	·	-1
Nc1sc(Cc2ccccc2)cc1C(=O)c1c(-c2ccccc2)[nH]c2ccccc12	·	·	·	·	·	-4
Cc1ccc(NC(=O)c2nc[nH]c2C(=O)Nc2ccccc2F)cc1	·	·	·	·	·	1
Cc1ccc(/C=C2/CCc3c([nH]c4ccccc34)C2=O)cc1	-1	0.6	44	156*	2.5	27
CC(C)c1ccc([C@@H]2O[C@H](CCc3ccccc3)CC3=C2C(=O)OC(C)(C)O3)cc1	·	·	·	·	·	4
O=C(Nc1ccc(N2CCOCC2)cc1)c1cnccn1	·	·	·	·	·	78*
O=[N+]([O-])c1cccn2cc(-c3ccc(Br)cc3)nc12	7	0.9	5	63	·	16
CCCn1c(O)c(/C=C2\C=NN=C2c2ccccc2)sc1=S	-1	1	-4	-18	1.2	76*
COc1ccccc1-c1cnc(C(O)c2ccc(Cl)cc2C)[nH]1 (stereo not given)	·	·	·	·	·	10
c1ccc(-c2ccc(-c3nc(-c4cccnc4)no3)cc2)cc1	2	0.5	48	136*	5.3*	39
O=C(N/N=C/C(Cl)=C/c1ccccc1)c1cnccn1	16	0.4	56*	8	1.3	21
CN1CCN(c2cccc3c2S(=O)(=O)N[C@@H](Cc2ccccc2)CO3)CC1	·	·	·	·	·	-17
CCOc1ccc(-c2nc(-c3ccccc3C)no2)cc1	39	0.5	54*	78	·	·
C[C@@H]1CN([C@@H](C)CO)C(=O)CCCn2nncc2CO[C@H]1CN(C)Cc1ccc2cccnc2c1	·	·	·	·	·	0
CC1=CC(=C2C(=O)c3ccccc3C2=O)C=C(C)N1Cc1ccco1	-16	0.6	38	128	4.6*	35
CCOC(=O)[C@]12CCC=C1N(Cc1ccc3c(c1)OCO3)C(=O)[C@H](CC(=O)N1CCC(c3ccccc3)CC1)C2	·	·	·	·	·	-6
CCn1nnc(NC(=O)c2ccc(Br)o2)n1	·	·	·	·	·	-8
SMILES	PPC-1+TRAIL kill	FLuc stim CS	FLuc inhib CS	APP 5'UTR act	NF-kB neuron act	C8 TRAIL sens
COc1cc(/C=N/Nc2nc3ccccc3[nH]2)cc(OC)c1O	9	0.4	61*	-11	0.62	4
COCCNC(=O)C1(C)CCCN(Cc2cn(C)c3ccccc23)C1 (stereo not given)	·	·	·	·	·	8
CC(C)CCn1cnc2c([nH]c3cccc(Cl)c32)c1=O	12	1	-3	5	1.4	52*
CC(=O)Nc1cccc(-c2csc(Nc3cc(C)ccn3)n2)c1	0	0.7	31	138*	2.4	-21
CCOC(=O)C1=CCN(S(=O)(=O)c2ccc(C)cc2)C1c1ccc(Cl)c(Cl)c1 (stereo not given)	·	·	·	·	·	12
Cc1cc(NCCCn2ccnc2)n2ncc(-c3ccc(Cl)cc3)c2n1	7	0.7	34	253*	1.3	54*
Cc1ccc(C(=O)N/C(=C\c2ccc(-c3ccccc3[N+](=O)[O-])o2)C(=O)NCCCN2CCOCC2)cc1	·	·	·	·	·	56*
CN(C)c1ncnc2c1ccn2C1OC(CO)C(O)C1O (stereo not given)	·	·	·	·	·	78*
COc1cc([N+](=O)[O-])ccc1NC(=O)CSc1nc2ccccc2n1-c1ccccc1	25	1.1	-8	13	4.2*	·
Cc1ccc(S(=O)(=O)N2CC3(O)CN(C(=O)OC(C)C)N(C(=O)OC(C)C)CC3(OC(=O)NC3CCCC3)C2)cc1 (stereo not given)	·	·	·	·	·	6
CCOc1ccc(NC(=O)c2ccco2)cc1	48	0.2	76*	120	3.9*	55*
Cc1cc(C(=O)N2CCC2(C)C(=O)NS(=O)(=O)c2ccccc2Cl)nn1C (stereo not given)	·	·	·	·	·	-5
Cc1nc2ccc(C(=O)N(C)Cc3ccco3)cn2c1N(C)CC1CCCCC1	·	·	·	·	·	-1
c1ccc(OCCn2c(-c3ccco3)nc3ccccc32)cc1	8	1	-3	-4	1.4	0
COc1ccc(C(=O)N/N=C/c2cccnc2)cc1	·	·	·	·	·	52*
Cc1nn(C(=O)c2ccc3c(c2)OCO3)c(N)c1-c1ccccc1	6	0.2	80*	12	1.6	4
CNC1=C(N(C(C)=O)c2ccc(Br)cc2)C(=O)c2ccccc2C1=O	68*	1	1	-55	0.97	92*
COc1ccc(C(=O)NCC(C)(C)CNC(=O)c2ccc(OC)cc2)cc1	·	·	·	·	·	-18
O=C(COc1ccccc1C(=O)Nc1ccccc1)NCCc1ccccc1	0	0.4	57*	-2	0.91	-3
C=CCNc1nc(-c2ccc(OC)cc2OC)cs1	13	0.9	8	50	3.4*	-5
Cc1ccc(/C(N)=N/OC(=O)c2ccc(C)cc2Cl)cc1	62*	0.3	73*	162*	1.6	71*
CC(C)n1c(=O)c2ccccc2n1Cc1cn(-c2ccc(Cl)cc2)nn1	·	·	·	·	·	-7
CC(C)N1CCC1(C)C(=O)Nc1nc2ccccc2[nH]1 (stereo not given)	·	·	·	·	·	2
CC(=O)Nc1cccc(-c2ccnc3c2CC(C)(C(=O)NCc2ccc(F)c(F)c2)O3)c1 (stereo not given)	·	·	·	·	·	7
CC(=O)Nc1ccc2cnn(C(C)=O)c2c1	·	·	·	·	·	-4
CCN(CC)S(=O)(=O)c1cc(C(=O)OCC(=O)Nc2ccc(-c3nc4ccc(C)cc4s3)cc2)ccc1F	28	0.8	19	143*	6*	74*
